According to ChEMBL document CHEMBL1124216, “A novel class of potential central nervous system agents. 3-Phenyl-2-(1-piperazinyl)-5H-1-benzazepines” (1988):

Tests used:
Assay type in all cases: functional
[1] = system: Mus musculus; test: Antiexploratory activity (EXPL) of mice determined by an antimex activity meter, 100 mg/kg of dose was administered perorally; No inhibition; conditions: route oral
[2] = system: Mus musculus; test: Antireserpine activity (RES) of mice after peroral administration of 100 mg/kg of compound; Slight inhibition (31-50%); conditions: route oral
[3] = system: Mus musculus; test: Antitremorine activity(TRM) of mice after peroral administration of 100 mg/kg of compound; No inhibition; conditions: route oral
[4] = system: Mus musculus; test: Antimaximal electroshock seizure (MES) activity in mice after peroral administration of 100 mg/kg of compound; 0/5; conditions: route oral
[5] = system: Mus musculus; test: Antitremorine activity(TRM) of mice after peroral administration of 100 mg/kg of compound; Slight inhibition (31-50%); conditions: route oral
[6] = system: Mus musculus; test: Antireserpine activity (RES) of mice after peroral administration of 100 mg/kg of compound; No inhibition; conditions: route oral
[7] = system: Mus musculus; test: Antipentylene tetrazole activity was determined in mice when administered perorally; conditions: po
Summary of the method: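 Groups of five male Std-ddY mice received compound orally in 0.5% tragacanth, then pentylenetetrazole 175 mg/kg ip. Blockade of the tonic extensor component scored as anticonvulsant. ED50 was the dose protecting 50% of animals (Litchfield-Wilcoxon).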

[8] = system: Mus musculus; test: Antimaximal electroshock seizure activity was determined in mice when administered perorally; conditions: po
[9] = system: Mus musculus; test: Antimaximal electroshock seizure (MES) activity in mice after peroral administration of 100 mg/kg of compound; 5/5; conditions: route oral
[10] = system: Mus musculus; test: Antitremorine activity(TRM) of mice after peroral administration of 100 mg/kg of compound; Moderate inhibition (51-71%); conditions: route oral
[11] = system: Mus musculus; test: Antiexploratory activity (EXPL) of mice determined by an antimex activity meter, 100 mg/kg of dose was administered perorally; Slight inhibition (31-50%); conditions: route oral
[12] = system: Mus musculus; test: Antiexploratory activity (EXPL) of mice determined by an antimex activity meter, 50 mg/kg of dose was administered perorally; No inhibition; conditions: route oral
[13] = system: Mus musculus; test: Antimaximal electroshock seizure (MES) activity in mice after peroral administration of 10 mg/kg of compound; 0/5; conditions: route oral
[14] = system: Mus musculus; test: Exploratory activity of mice determined by an antimex activity meter, 50 mg/kg of dose was administered perorally
Summary of the method: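 Male Std-ddY mice (20-25 g), five per dose; compound in 0.5% aqueous tragacanth given orally. Two hours later each mouse placed in an Animex activity meter cage and locomotor activity counted for 3 min. Mean suppression expressed as percent inhibition of control; ED50 by Litchfield-Wilcoxon.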

[15] = system: Mus musculus; test: 3,4 -Dihydroxy phenylacetic acid (DOPAC) levels in mouse brain at 50 mg/kg dose.
Summary of the method: (§1)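 Male Std-ddY mice, 20-25 g, dosed orally with compound in 0.5% aqueous tragacanth. DOPAC was measured fluorometrically after purification by column chromatography on Sephadex G-10 and QAE-Sephadex. Brains from five mice per compound were pooled for each determination.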

[16] = system: Canis familiaris; test: Inhibition of apomorphine induced emesis in dogs at 1 mg/kg of dose.; conditions: Canis lupus familiaris
Summary of the method: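 Beagle dogs (10-15 kg), groups of three, given compound po in a gelatin capsule; 2 h later apomorphine hydrochloride 0.3 mg/kg sc. Vomiting counted for 1 h; mean inhibition as percent of control. ED50 is the dose giving 50% inhibition of emesis, by Litchfield-Wilcoxon.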

[17] = system: Mus musculus; test: The homovanillic acid (HVA) levels in mouse brain at 50 mg/kg of dose.
Summary of the method: (§2)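 Mice dosed orally in 0.5% aqueous tragacanth; brains of five mice per compound pooled. Homovanillic acid measured in brain extracts and reported as brain level.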

[18] = system: Mus musculus; test: The homovanillic acid (HVA) levels in mouse brain at 10 mg/kg of dose.; summary of the method: as §2
[19] = system: Mus musculus; test: 3,4 -Dihydroxy phenylacetic acid (DOPAC) levels in mouse brain at 10 mg/kg dose.; summary of the method: as §1

SMILES | inhibition in vivo at 100 mg/kg [1] | inhibition in vivo at 100 mg/kg [3] | Activity [4] | inhibition in vivo at 100 mg/kg [6] | other results
C=CCN1CCN(C2=Nc3ccc(Br)cc3CC=C2c2ccccc2)CC1 | < 30% | < 30% | 0 |  | inhibition in vivo at 100 mg/kg [2]: 31%
CCN1CCN(C2=Nc3ccc(C(C)C)cc3CC=C2c2ccccc2)CC1.O=C(O)/C=C/C(=O)O | < 30% |  | 0 | < 30% | inhibition in vivo at 100 mg/kg [5]: 31%
NC(=O)N1c2ccccc2C=Cc2ccccc21 [CARBAMAZEPINE] |  |  |  |  | ED50 [7]: 10.3 mg/kg; ED50 [8]: 13.3 mg/kg
Brc1ccc2c(c1)CC=C(c1ccccc1)C(N1CCNCC1)=N2.O=C(O)/C=C/C(=O)O | < 30% |  | 0 |  | inhibition in vivo at 100 mg/kg [2]: 31%
NC(=O)N1CCN(C2=Nc3ccc(Br)cc3CC=C2c2ccccc2)CC1 | < 30% | < 30% |  | < 30% | Activity [9]: 5
Cl.Cl.OCCN1CCN(C2=Nc3cc(Cl)ccc3CC=C2c2ccccc2)CC1 | < 30% |  | 0 | < 30% | inhibition in vivo at 100 mg/kg [10]: 51%
C1=C(c2ccccc2)C(N2CCCCC2)=Nc2ccccc2C1.Cl.Cl |  | < 30% | 0 | < 30% | inhibition in vivo at 100 mg/kg [11]: 31%
Cc1ccc(C2=CCc3ccccc3N=C2N2CCN(C)CC2)cc1.Cl.Cl | < 30% |  | 0 |  | inhibition in vivo at 100 mg/kg [5]: 31%; inhibition in vivo at 100 mg/kg [2]: 31%
Fc1ccc(C2=CCc3ccccc3N=C2N2CCN(Cc3ccccc3)CC2)cc1 |  |  |  |  | inhibition in vivo at 50 mg/kg [12]: < 30%
CN1CCN(C2=Nc3ccc(F)cc3CC=C2c2ccccc2)CC1.Cl.Cl |  | < 30% | 0 | < 30% | inhibition in vivo at 100 mg/kg [11]: 31%; ED50 [7]: > 200 mg/kg; ED50 [8]: > 500 mg/kg
OC1(c2ccc(Cl)cc2)CCN(C2=Nc3ccccc3CC=C2c2ccccc2)CC1 |  | < 30% | 0 | < 30% | inhibition in vivo at 100 mg/kg [11]: 31%
CC(C)c1ccc2c(c1)CC=C(c1ccccc1)C(N1CCN(C)CC1)=N2.O=C(O)/C=C/C(=O)O | < 30% |  | 0 | < 30% | inhibition in vivo at 100 mg/kg [10]: 51%
CCc1ccc2c(c1)CC=C(c1ccccc1)C(N1CCN(C)CC1)=N2.Cl.Cl |  |  |  | < 30% | Activity [13]: 0; Activity [9]: 5; inhibition in vivo at 100 mg/kg [10]: 51%
Clc1ccc2c(c1)CC=C(c1ccccc1)C(N1CCN(Cc3ccccc3)CC1)=N2 | < 30% | < 30% | 0 |  | inhibition in vivo at 100 mg/kg [2]: 31%
CCCc1ccc2c(c1)CC=C(c1ccccc1)C(N1CCN(CCO)CC1)=N2.Cl.Cl | < 30% |  | 0 | < 30% | inhibition in vivo at 100 mg/kg [10]: 51%
C1=C(c2ccccc2)C(N2CCOCC2)=Nc2ccccc2C1.Cl | < 30% | < 30% | 0 | < 30% | 
CCN1CCN(C2=Nc3ccccc3CC=C2c2ccc(C)cc2)CC1.Cl.Cl | < 30% | < 30% | 0 | < 30% | 
CCCc1ccc2c(c1)CC=C(c1ccccc1)C(N1CCN(CC)CC1)=N2.O=C(O)/C=C/C(=O)O | < 30% | < 30% | 0 | < 30% | 
O=C(CN1CCN(C2=Nc3ccc(Br)cc3CC=C2c2ccccc2)CC1)c1ccccc1 | < 30% | < 30% | 0 | < 30% | 
OCCN1CCN(C2=Nc3ccc(Br)cc3CC=C2c2ccccc2)CC1 | < 30% | < 30% |  | < 30% | Activity [9]: 5; ED50 [7]: 13.2 mg/kg; ED50 [8]: 14.6 mg/kg
O=C1NC(=O)C(c2ccccc2)(c2ccccc2)N1 [PHENYTOIN] |  |  |  |  | ED50 [7]: 3.7 mg/kg; ED50 [8]: 7.9 mg/kg
Brc1ccc2c(c1)CC=C(c1ccccc1)C(N1CCCCC1)=N2 | < 30% | < 30% | 0 |  | inhibition in vivo at 100 mg/kg [2]: 31%
Cl.Cl.OCCN1CCN(C2=Nc3ccc(Br)cc3CC=C2c2ccc(Cl)cc2)CC1 | < 30% | < 30% | 0 | < 30% | 
CN1CCN(C2=Nc3cc(Cl)ccc3CC=C2c2ccccc2)CC1.Cl.Cl | < 30% |  | 0 | < 30% | inhibition in vivo at 100 mg/kg [10]: 51%
Clc1ccccc1C1=CCc2cc(Br)ccc2N=C1N1CCNCC1.O=C(O)/C=C/C(=O)O | < 30% | < 30% | 0 | < 30% | 
CCN1CCN(C2=Nc3ccccc3CC=C2c2ccccc2Cl)CC1.Cl.Cl | < 30% |  | 0 | < 30% | inhibition in vivo at 100 mg/kg [5]: 31%
CN1CCN(C2=Nc3ccccc3CC=C2c2ccc(Br)cc2)CC1.Cl.Cl |  |  |  |  | inhibition in vivo at 50 mg/kg ([14]; Mus musculus, po): 13.2%; Inhibition ([14]; route oral, 50 mg/kg): 13.2%; Control [15]: 233%; inhibition in vivo at 50 mg/kg [12]: < 30%; inhibition in vivo at 1 mg/kg [16]: 72.5%; Control [17]: 294%; Control [18]: 162%; Control [19]: 161%
Clc1ccc(C2=CCc3ccc(Cl)cc3N=C2N2CCNCC2)cc1.O=C(O)/C=C/C(=O)O | < 30% |  | 0 |  | inhibition in vivo at 100 mg/kg [2]: 31%; inhibition in vivo at 100 mg/kg [10]: 51%
